Converted amounts (≈) assume the structure as drawn.
Tests used:
[1] = system: Mycobacterium tuberculosis; assay: Antitubercular activity against Mycobacterium bovis BCG assessed as bacterial growth inhibition by MABA relative to control; type: functional, variant bovis BCG
Outline: (§1)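 Whole-cell growth inhibition of Mycobacterium bovis and M. tuberculosis H37Ra, read quantitatively by Microplate Alamar Blue Assay (alamar blue reagent). Compounds were tested across 1 to 100 µg/ml. Activity was expressed as MIC50 (µg/ml) from this concentration series.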

[2] = system: Mycobacterium tuberculosis; assay: Antitubercular activity against Mycobacterium bovis BCG assessed as bacterial growth inhibition at 10 ug/ml by MABA relative to control; type: functional; settings: variant bovis BCG, read-out: GI
[3] = system: Mycobacterium tuberculosis; assay: Antitubercular activity against Mycobacterium bovis BCG assessed as bacterial growth inhibition at 50 ug/ml by MABA relative to control; type: functional; settings: variant bovis BCG, read-out: GI
[4] = system: Mycobacterium tuberculosis; assay: Antitubercular activity against Mycobacterium bovis BCG assessed as bacterial growth inhibition by alamar blue staining based assay; type: functional; settings: variant bovis BCG; outline: as §1
[5] = system: Mycobacterium tuberculosis; assay: Antitubercular activity against Mycobacterium bovis BCG assessed as bacterial growth inhibition at 100 ug/ml by MABA relative to control; type: functional; settings: variant bovis BCG, read-out: GI
[6] = system: Mycobacterium tuberculosis; assay: Antitubercular activity against Mycobacterium bovis BCG assessed as bacterial growth inhibition at 1 ug/ml by MABA relative to control; type: functional; settings: variant bovis BCG, read-out: GI
[7] = system: Mycobacterium tuberculosis; assay: Antitubercular activity against Mycobacterium bovis BCG assessed as bacterial growth inhibition at 1 to 5 ug/ml by MABA relative to control; type: functional, variant bovis BCG
[8] = system: Mycobacterium tuberculosis; assay: Antitubercular activity against Mycobacterium bovis BCG assessed as bacterial growth inhibition at 25 ug/ml by MABA relative to control; type: functional; settings: variant bovis BCG, read-out: GI
[9] = system: Mycobacterium tuberculosis; assay: Antitubercular activity against Mycobacterium bovis BCG assessed as bacterial growth inhibition at 50 to 100 ug/ml by MABA relative to control; type: functional, variant bovis BCG
[10] = system: Mycobacterium tuberculosis; assay: Antitubercular activity against Mycobacterium bovis BCG assessed as bacterial growth inhibition at 5 ug/ml by MABA relative to control; type: functional; settings: variant bovis BCG, read-out: GI
[11] = system: Mycobacterium tuberculosis; assay: Antitubercular activity against Mycobacterium bovis BCG assessed as bacterial growth inhibition at 10 to 50 ug/ml by MABA relative to control; type: functional, variant bovis BCG

SMILES | inhibition of growth at 10 µg/mL [2] [%] | MIC50 [4] [µg/mL] | inhibition of growth at 100 µg/mL [5] [%] | growth inhibition (GI) [7] [%] | other results
CCCCCCC#Cc1c[nH]c(=O)[nH]c1=O |  |  |  |  | growth inhibition (GI) [1]: 0%
CCCCCCC#Cc1cn([C@@H]2O[C@H](CO)[C@@H](O)[C@H]2O)c(=O)[nH]c1=O | 0 | < 50 | 60 |  | inhibition of growth at 50 µg/mL [3]: 0%
CCCCC#Cc1cn([C@@H]2O[C@H](CO)[C@@H](O)[C@H]2O)c(=O)[nH]c1=O | 0 | 50 (≈ 154 µM) | 50 |  | inhibition of growth at 50 µg/mL [3]: 0%
CO[C@H]1/C=C/O[C@@]2(C)Oc3c(C)c(O)c4c(O)c(c(/C=N/N5CCN(C)CC5)c(O)c4c3C2=O)NC(=O)/C(C)=C\C=C\[C@H](C)[C@H](O)[C@@H](C)[C@@H](O)[C@@H](C)[C@H](OC(C)=O)[C@@H]1C [RIFAMPIN] |  | 0.8 (≈ 0.972 µM) |  |  | inhibition of growth at 1 µg/mL [6]: 100%
CC#Cc1c[nH]c(=O)[nH]c1=O |  |  |  |  | growth inhibition (GI) [1]: 0%
O=c1[nH]c(=O)n([C@@H]2O[C@H](CO)[C@@H](O)[C@H]2O)cc1C#CC1CCCCC1 |  | 19.2 (≈ 54.8 µM) | 90 | 10 | inhibition of growth at 25 µg/mL [8]: 60%
C[Si](C)(C)C#Cc1c[nH]c(=O)[nH]c1=O |  | 100 (≈ 480 µM) | 50 |  | 
O=c1[nH]cc(C#CC(O)c2ccccc2)c(=O)[nH]1 (stereo not drawn) | 80 | 3.1 (≈ 12.8 µM) |  | 50 | growth inhibition (GI) [9]: 90%
N[C@@H]1CONC1=O [CYCLOSERINE] | 71 | 5.1 (≈ 50 µM) |  |  | inhibition of growth at 5 µg/mL [10]: 50%
O=c1[nH]cc(C#CC2CC2)c(=O)[nH]1 |  | 7.8 (≈ 44.3 µM) | 80 |  | growth inhibition (GI) [11]: 60%
O=c1[nH]cc(C#CC2CCCCC2)c(=O)[nH]1 |  | 2.5 (≈ 11.5 µM) | 90 | 50 | growth inhibition (GI) [11]: 75%
CCC#Cc1c[nH]c(=O)[nH]c1=O |  |  |  |  | growth inhibition (GI) [1]: 0%
CCCCC#Cc1c[nH]c(=O)[nH]c1=O |  |  |  |  | growth inhibition (GI) [1]: 0%
O=c1[nH]c(=O)n([C@@H]2O[C@H](CO)[C@@H](O)[C@H]2O)cc1C#CC1CC1 |  | 2.4 (≈ 7.78 µM) | 90 | 50 | 
NNC(=O)c1ccncc1 [ISONIAZID] |  | 0.9 (≈ 6.56 µM) |  |  | inhibition of growth at 1 µg/mL [6]: 100%
O=c1[nH]cc(C#Cc2ccccc2)c(=O)[nH]1 | 40 | 17.4 (≈ 82 µM) |  |  | growth inhibition (GI) [9]: 90%
O=c1[nH]c(=O)n([C@@H]2O[C@H](CO)[C@@H](O)[C@H]2O)cc1C#Cc1ccccc1 | 75 | 2.7 (≈ 7.84 µM) |  | 50 | growth inhibition (GI) [9]: 90%
O=c1[nH]c(=O)n([C@@H]2O[C@H](CO)[C@@H](O)[C@H]2O)cc1C#CC(O)c1ccccc1 (stereo partly drawn) |  | 1.4 (≈ 3.74 µM) |  | 100 | 

Reference: ChEMBL document CHEMBL4622950, “The synthesis and antituberculosis activity of 5-alkynyl uracil derivatives” (Bioorg Med Chem Lett, 2020)
